# Measurements published in PubChem BioAssay.
# The source made the active and inactive calls.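 Rule for the calls, unless noted: active = inhibition at or above 50% at 10 µM; inactive = inhibition below 50%.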
# Columns and labels:
# [1] = inhibitors of TNFa-induced NFkB p65 translocation, primary screen, imaging, HUVEC, MLSMR starter and 10KST1 sets (AID 438;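 active = inhibition above 20% together with a positive visual image hit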;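 note: compound added about 3h40 before a 20 min TNFalpha stimulation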;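 for inhibition: signal is the nuclear over cytoplasmic p65 intensity ratio per well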); settings: HUVEC TNFa-induced p65 nuclear translocation; cell count: measured here: nuclei count (cytotoxicity indicator), at 2.08 µM; inhibition: at 2 µM, stronger effect = higher value, 0% TNFa-plus-vehicle, 100% no-TNFa wells
# [2] = inhibitors of mutant huntingtin aggregation, primary screen, imaging, exon1htt(103Q)mCFP cells, high-content imaging (AID 483;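 active = visual image review flags a hit and inhibition of aggregation exceeds 20%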;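 note: compound exposure lasted 3 days before fixation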;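 for nuclei count: percent of the per-plate median nuclei count of sample wells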); settings: exon1htt(103Q)mCFP cell line, aggregate imaging, at 2 µM; inhibition of aggregation: stronger effect = higher value; nuclei count: measured here: cell count, toxicity
# [3] = inhibitors of E-selectin induction by TNFa, primary screen, imaging, HUVEC, immunofluorescence, MLSMR starter and 10KST1 sets (AID 487;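 active = visually confirmed hit in the image check and inhibition above 20%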;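 for inhibition: signal is fraction of cell area covered by stained E-selectin grains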;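 for nuclei count: 100% = median nuclei count of all wells on the same plate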); settings: HUVEC TNFalpha-induced E-selectin immunofluorescence imaging, at 2 µM; inhibition: stronger effect = higher value; nuclei count: measured here: cell number, toxicity
# [4] = target: Voltage-gated potassium channel subunit beta-2 (Rattus norvegicus) (UniProt P62483); experiment: KvBeta enzyme negative modulators, primary screen, biochemical, NADPH fluorescence (AID 622;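 active = fluorescence slope higher than the sample average by over 3 SD, cut at about -0.22 in these data, passing the limit was not always enough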;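 note: slope of raw intensity against log time taken from 70 to 1610 s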); settings: recombinant KvBeta, 4-cyanobenzaldehyde reduction, at 10 µM, stronger effect = higher value
# Voltage-gated potassium channel subunit beta-2 (Rattus norvegicus), sequence (P62483 whole entry, looked up): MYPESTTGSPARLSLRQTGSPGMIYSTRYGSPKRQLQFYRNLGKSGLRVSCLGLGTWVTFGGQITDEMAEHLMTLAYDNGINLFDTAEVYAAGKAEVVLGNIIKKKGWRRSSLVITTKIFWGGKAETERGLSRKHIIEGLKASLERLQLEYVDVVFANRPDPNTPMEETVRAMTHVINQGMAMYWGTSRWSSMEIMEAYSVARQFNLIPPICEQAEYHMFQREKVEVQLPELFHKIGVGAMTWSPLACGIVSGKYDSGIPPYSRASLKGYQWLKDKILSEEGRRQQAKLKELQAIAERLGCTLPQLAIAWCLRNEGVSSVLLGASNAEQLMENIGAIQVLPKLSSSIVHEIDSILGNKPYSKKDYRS
# [5] = target: Voltage-gated potassium channel subunit beta-2 (Rattus norvegicus) (UniProt P62483); experiment: KvBeta positive modulators, primary screen, biochemical, NADPH fluorescence (AID 623;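 active = NADPH fluorescence slope more negative than the mean of all samples by about 3 SD, 99.7% confidence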;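 note: fluorescence intensity change per second fitted from 20 to 320 s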); settings: Recombinant KvBeta, NADPH fluorescence decrease slope, 10 min; at 10 µM; stronger effect = lower value
# [6] = target: Muscarinic acetylcholine receptor M4 (Homo sapiens) (UniProt P08173); experiment: compounds altering M4/GIRK thallium flux, either direction, primary screen, M4 allosteric agonist project, cell-based, HEK293 M4/GIRK, BTC-AM (AID 625;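 active = fluorescence slope after compound addition differing from the mean of all tested samples at 99.7% confidence, mostly higher but some lower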;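 note: thallium influx through GIRK channels coupled to M4 in HEK293 cells with BTC-AM dye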); settings: at 10 µM, actives lie on both sides
# Muscarinic acetylcholine receptor M4 (Homo sapiens), sequence (P08173 whole entry, looked up): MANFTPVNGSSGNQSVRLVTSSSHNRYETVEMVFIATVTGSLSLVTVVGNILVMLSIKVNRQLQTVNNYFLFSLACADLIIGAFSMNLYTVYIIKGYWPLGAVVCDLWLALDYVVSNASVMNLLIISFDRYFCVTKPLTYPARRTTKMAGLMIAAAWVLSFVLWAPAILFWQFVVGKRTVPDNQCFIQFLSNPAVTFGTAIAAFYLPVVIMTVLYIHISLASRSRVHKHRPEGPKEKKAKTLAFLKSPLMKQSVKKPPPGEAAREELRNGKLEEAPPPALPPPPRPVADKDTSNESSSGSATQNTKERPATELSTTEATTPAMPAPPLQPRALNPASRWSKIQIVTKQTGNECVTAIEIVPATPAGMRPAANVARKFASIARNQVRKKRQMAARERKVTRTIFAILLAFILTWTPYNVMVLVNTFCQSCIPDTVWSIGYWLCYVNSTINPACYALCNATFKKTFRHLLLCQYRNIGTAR
# Outline: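 System: HEK293 cells with M4 receptor and GIRK channels | Incubation: Cells overnight at 37 °C, BTC-AM loading 1 h, reads 2 min total | Technique: Kinetic BTC-AM fluorescence sampled at 1 Hz, 10 s pre-addition baseline | Measure: Post-addition slope, 15–24 s, of baseline-normalized fluorescence | Control set: Carbachol positive, DMSO negative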
# [7] = inhibitors of Sendai virus-induced IRF3 signaling, primary screen, TLR/RLR signaling modifier project, cell-based, Sendai virus stimulus, luciferase, 10K MLSCN set (AID 602276); settings: HEK293 RL24 IRF3 luciferase reporter, at 10 µM, stronger effect = higher value;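 note: firefly luciferase from ISG56 promoter only with Renilla not read in this screen; 0% = Sendai virus plus DMSO and 100% = medium plus DMSO without virus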
# [8] = inhibitors of poly I:C-induced TLR3 signaling, primary screen, cell-based, poly I:C stimulus, luciferase, 10K MLSCN set (AID 602277;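 active = inhibition of the reporter signal at or above 50%; inactive = inhibition below 50%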); settings: HEK293-TLR3 RL24 IRF3 luciferase reporter, at 10 µM, stronger effect = higher value
Structure (SMILES),cell count [1],inhibition [1],inhibition of aggregation [2],nuclei count [2],inhibition [3],nuclei count [3],fluorescence slope [4],NADPH fluorescence slope [5],fluorescence slope [6],inhibition [7],inhibition [8]
COC(=O)C(C)Sc1nc2c(c(=O)n(C)c(=O)n2C)n1Cc1cccc(C)c1 (stereo not drawn),474,3.8% (inactive),-2.4% (inactive),99.3%,-27.3% (inactive),117%,-0.553 (inactive),-3.9e-05 (inactive),0.00598 (inactive),18.9% (inactive),26.2% (inactive)
CC(=O)N1CCC2(CC1)CC(=O)c1cc(OCC(=O)NCc3ccc(C)cc3)ccc1O2,314,-4.7% (inactive),2.5% (inactive),78.3%,-5% (inactive),119%,-0.0682 (inactive),-3.2e-06 (inactive),0.00521 (inactive),6.64% (inactive),5.97% (inactive)
COc1ccc(C)cc1NC(=O)CNC(=O)Cn1ccc2ccccc2c1=O,730,-14.1% (inactive),-10.4% (inactive),108%,21.2% (inactive),96.3%,-0.461 (inactive),-2.5e-05 (inactive),0.0048 (inactive),25.5% (inactive),20.3% (inactive)
Nc1sccc1C(=O)c1ccccc1,339,-5.4% (inactive),5.8% (inactive),110%,-45.7% (inactive),129%,-0.563 (inactive),7.1e-06 (inactive),0.00467 (inactive),-12.1% (inactive),-9.56% (inactive)
CC1(C)CC(=O)c2cnc(NCc3ccco3)nc2C1,480,7.7% (inactive),-7.2% (inactive),96.1%,-165% (inactive),150%,-0.407 (inactive),-1.8e-05 (inactive),0.00659 (inactive),-11.5% (inactive),-26.2% (inactive)
COc1cc(OC)cc(C(=O)NCCN2CCOCC2)c1,633,-11.2% (inactive),-0.4% (inactive),94.3%,-24.5% (inactive),108%,-0.573 (inactive),1.5e-05 (inactive),0.00526 (inactive),7.36% (inactive),9.91% (inactive)
Cc1ccc(S(=O)(=O)CCc2nnc(NC(=O)c3cnccn3)s2)cc1,578,-46.9% (inactive),-22.9% (inactive),116%,-82.9% (inactive),117%,-0.407 (inactive),-8.1e-06 (inactive),0.00653 (inactive),10.8% (inactive),22.5% (inactive)
COCC(=O)N(Cc1ccccc1)c1ccccn1,354,4.9% (inactive),1.6% (inactive),94.8%,-58.3% (inactive),153%,-0.599 (inactive),-4.6e-05 (inactive),0.00609 (inactive),11.8% (inactive),14.7% (inactive)
Cc1cc(C)nc(N2CCCC(C(=O)Nc3nc4ccc(S(C)(=O)=O)cc4s3)C2)n1 (stereo not drawn),599,1.8% (inactive),2.6% (inactive),117%,6.8% (inactive),107%,-0.459 (inactive),9.7e-05 (inactive),0.00564 (inactive),12% (inactive),11.5% (inactive)
Cc1cnc(-c2nnc(N(C)C(=O)C3CCOC3)s2)cn1 (stereo not drawn),340,-12.1% (inactive),26.6% (inactive),79%,41.6% (inactive),88.5%,-0.552 (inactive),-6.2e-06 (inactive),0.00481 (inactive),-2.32% (inactive),-11.8% (inactive)
CCOC(=O)Nc1ccc2c(c1)N(C(=O)CN(CC)CC)c1ccccc1C=C2,389,3.3% (inactive),-9.7% (inactive),108%,-96.2% (inactive),119%,-0.577 (inactive),-0.000132 (inactive),0.00312 (inactive),18.3% (inactive),26.3% (inactive)
CCOC(=O)c1ccc(NC(=O)CSc2ncccn2)cc1,366,10.7% (inactive),-25% (inactive),101%,-62.8% (inactive),100%,-0.532 (inactive),-0.000128 (inactive),0.0039 (inactive),-20.7% (inactive),-63.9% (inactive)
CS(=O)(=O)c1ccc2nc(NC(=O)CCC(=O)c3cccs3)sc2c1,517,2.6% (inactive),-3.8% (inactive),105%,-87.7% (inactive),95.8%,-0.594 (inactive),1.3e-06 (inactive),0.00448 (inactive),14.5% (inactive),4.68% (inactive)
CN(Cc1cnn(C)c1)C(=O)c1cc2ccccc2oc1=O,682,13% (inactive),-9.2% (inactive),92.1%,40% (inactive),98.2%,-0.484 (inactive),-5.1e-05 (inactive),0.00454 (inactive),11.1% (inactive),14% (inactive)
COC(=O)C1=C(C)NC(C)=C(C(=O)OC)C1c1cc2cc(C)ccc2[nH]c1=O,509,11.1% (inactive),-7.7% (inactive),102%,-103% (inactive),136%,-0.493 (inactive),-2.9e-05 (inactive),0.00508 (inactive),18.9% (inactive),30.9% (inactive)
CCOCCCNC(=O)C1CCC(=O)N1CCc1ccccc1 (stereo not drawn),237,2.7% (inactive),1.1% (inactive),92.5%,-20% (inactive),95.1%,-0.568 (inactive),-6.9e-06 (inactive),0.00522 (inactive),5.67% (inactive),12.9% (inactive)
O=C(CS(=O)(=O)Cc1ccccc1)N1CCc2ccccc2C1,753,-0.7% (inactive),13.8% (inactive),97.8%,-110% (inactive),124%,-0.529 (inactive),-4.4e-05 (inactive),0.00542 (inactive),-17.6% (inactive),-31.5% (inactive)
C#CC(CO)N(CCN(Cc1ccccc1)C(C#C)CO)Cc1ccccc1 (stereo not drawn),370,1.8% (inactive),-12.5% (inactive),104%,-29.5% (inactive),112%,-0.329 (inactive),-5.4e-05 (inactive),0.00458 (inactive),15.5% (inactive),20.6% (inactive)
COc1cc(C2=NOC(C(=O)NCc3ccc(F)cc3)C2)cc(OC)c1OC (stereo not drawn),774,13.6% (inactive),-195% (inactive),2.2%,-308% (inactive),103%,-0.462 (inactive),4.9e-05 (inactive),0.00672 (inactive),36.9% (inactive),85.8% (active)
COc1cc(CC(=O)NCc2ccc3c(c2)OCO3)cc(OC)c1OC,698,-7.8% (inactive),-5.2% (inactive),142%,-43.8% (inactive),124%,-0.519 (inactive),-0.000135 (inactive),0.00565 (inactive),6.85% (inactive),10.7% (inactive)
c1ccc(-c2noc(-c3cccnc3)n2)nc1,359,-2.1% (inactive),0.3% (inactive),102%,-85.3% (inactive),96.9%,-0.575 (inactive),-4.4e-05 (inactive),0.00712 (inactive),0.927% (inactive),-38.1% (inactive)
CCOC(=O)C1CCN(C(=O)C2CCN(S(=O)(=O)c3cc(Cl)ccc3Cl)CC2)CC1,738,-4.9% (inactive),14.8% (inactive),91.3%,4.5% (inactive),96.7%,-0.542 (inactive),2.5e-05 (inactive),0.00485 (inactive),16% (inactive),9.65% (inactive)
CCOc1ccc(Cl)cc1S(=O)(=O)N1CCCC1,208,1.4% (inactive),0.2% (inactive),101%,-46.5% (inactive),122%,-0.453 (inactive),2.4e-05 (inactive),0.00537 (inactive),17% (inactive),15.8% (inactive)
O=C(NCc1ccco1)C1CCN(S(=O)(=O)N2CCC3(CC2)OCCO3)CC1,358,5.3% (inactive),28.1% (inactive),84.3%,18% (inactive),72.6%,-0.317 (inactive),-3.5e-05 (inactive),0.00611 (inactive),0.326% (inactive),6.88% (inactive)
O=C(O)C1CC(=O)N(c2ccc(OCc3ccccc3Cl)cc2)C1 (stereo not drawn),339,-2.2% (inactive),12.7% (inactive),97.1%,-95.2% (inactive),94.8%,-0.644 (inactive),4e-05 (inactive),0.0043 (inactive),18.4% (inactive),23.2% (inactive)
N#CC1=C(SCc2ccccc2)NC(=O)C(C#N)C12CCCC2 (stereo not drawn),413,4% (inactive),-2.9% (inactive),116%,-9.1% (inactive),86.6%,-0.426 (inactive),2e-05 (inactive),0.00517 (inactive),2.21% (inactive),-12.9% (inactive)
O=C(Nc1cccc(F)c1)c1ccc2c(c1)OCO2,246,-2.1% (inactive),31.8% (inactive),83.5%,80.7% (active),85%,-0.597 (inactive),1.2e-05 (inactive),0.00384 (inactive),-56.2% (inactive),-121% (inactive)
CCCn1c(SCC(=O)NCCc2ccccc2)nnc1-c1ccccn1,501,-7.9% (inactive),12.6% (inactive),103%,-28.9% (inactive),104%,-0.543 (inactive),-4.4e-05 (inactive),0.00518 (inactive),3.67% (inactive),12.4% (inactive)
